Calls of active or inactive are those of the source. The calls are words filed in the database; no cut-off is given here.
What was measured:
[1] = tested on: GISTT1; assay: Down regulation of c-kit gene expression at translational level in human GIST-T1 cells at 5 uM; type: functional, cell-based
[2] = tested on: SGC-7901; assay: Induction of morphological changes in human SGC7901 cells assessed as apoptotic body formation at 7.5 uM incubated for 36 hrs by microscopic analysis; type: functional, cell-based
In short: (§1)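 Cells seeded at 2 × 10^5 per well and grown 24 h. Medium then replaced with compound-containing medium. After 36 h co-culture, morphology inspected by light microscopy.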

[3] = tested on: A549; assay: Induction of apoptosis in human A549 cells assessed as late apoptotic cells at 7.5 uM incubated for 36 hrs by Annexin V-FITC/propidium iodide staining-based flow cytometric analysis (reference value: 0.41 %); type: functional
[4] = tested on: GISTT1; assay: Antiproliferative activity against human GIST-T1 cells; type: functional, cell-based
[5] = tested on: A549; assay: Induction of morphological changes in human A549 cells assessed as cell detachment at 15 uM incubated for 36 hrs by microscopic analysis; type: functional, cell-based; in short: as §1
[6] = tested on: A549; assay: Induction of apoptosis in human A549 cells assessed as early apoptotic cells at 15 uM incubated for 36 hrs by Annexin V-FITC/propidium iodide staining-based flow cytometric analysis (reference value: 1.41 %); type: functional
[7] = tested on: MKN-45; assay: Antiproliferative activity against human MKN-45 cells assessed as reduction in cell viability incubated for 48 hrs by xCELLigence RTCA; type: functional, cell-based; conditions: MKN-45, 48 h
[8] = tested on: SGC-7901; assay: Induction of apoptosis in human SGC7901 cells assessed as viable cells at 15 uM incubated for 36 hrs by Annexin V-FITC/propidium iodide staining-based flow cytometric analysis (reference value: 93.2 %); type: functional; conditions: read-out: Activity
[9] = tested on: SGC-7901; assay: Down regulation of c-kit gene expression in human SGC-7901 cells incubated for 36 hrs by Western blot analysis; type: functional, cell-based
In short: (§2)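 Cells exposed to compound for 36 h, then lysed in RIPA and protein measured by BCA. 30 units of total protein separated by 10% SDS-PAGE, transferred to PVDF and blocked with 5% BSA. Primary antibodies, with β-tubulin as reference, at 4 °C; secondary 2 h; ECL detection. Bands quantified by densitometry, mean ± SD, n = 3.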

[10] = tested on: SGC-7901; assay: Induction of apoptosis in human SGC7901 cells assessed as early apoptotic cells at 7.5 uM incubated for 36 hrs by Annexin V-FITC/propidium iodide staining-based flow cytometric analysis (reference value: 2.74 %); type: functional
[11] = tested on: SGC-7901; assay: Induction of morphological changes in human SGC7901 cells assessed as cell detachment at 7.5 uM incubated for 36 hrs by microscopic analysis; type: functional, cell-based; in short: as §1
[12] = tested on: A549; assay: Antiproliferative activity against human A549 cells assessed as reduction in cell viability incubated for 48 hrs by xCELLigence RTCA; type: functional, cell-based; conditions: A549, 48 h
[13] = tested on: A549; assay: Induction of morphological changes in human A549 cells assessed as membrane bulge at 15 uM incubated for 36 hrs by microscopic analysis; type: functional, cell-based; in short: as §1
[14] = tested on: SGC-7901; assay: Induction of apoptosis in human SGC7901 cells assessed as necrotic cells at 15 uM incubated for 36 hrs by Annexin V-FITC/propidium iodide staining-based flow cytometric analysis (reference value: 0.34 %); type: functional
[15] = tested on: SGC-7901; assay: Induction of apoptosis in human SGC7901 cells assessed as late apoptotic cells at 7.5 uM incubated for 36 hrs by Annexin V-FITC/propidium iodide staining-based flow cytometric analysis (reference value: 3.69 %); type: functional
[16] = tested on: A549; assay: Induction of apoptosis in human A549 cells assessed as late apoptotic cells at 15 uM incubated for 36 hrs by Annexin V-FITC/propidium iodide staining-based flow cytometric analysis (reference value: 0.41 %); type: functional
[17] = tested on: SGC-7901; assay: Down regulation of c-kit mRNA expression in human SGC-7901 cells at 7.5 uM incubated for 36 hrs by Western blot analysis; type: functional, cell-based; conditions: in the assay text read “RT-PCR analysis” for “Western blot analysis”
In short: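 Cells treated for 36 h. Total RNA quantified by Nanodrop and checked on 1.5% agarose with ethidium bromide. 400 ng RNA per one-step RT-PCR with c-kit-specific primers; reverse transcription 30 min at 50 °C, then 2 min at 94 °C. Normalized to β-actin; semi-quantitative.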

[18] = tested on: dsDNA; assay: Binding affinity to 5'-AGGGGAGGCGAGGAGGGGCGTGGCCGG-3'/3'-TCCCCTCCGCTCCTCCCCGCACCGGCC-5' dsDNA (unknown origin) by circular dichroism spectroscopic analysis; type: nucleic-acid assay; conditions: Homo sapiens
In short: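 Target duplex annealed at 95 °C, held 24 h in pH 7.0 buffer (10 mM sodium cacodylate, 100 mM NaCl, 0.5% DMSO), then degassed. Compound titrated in at compound:DNA ratios 0.0–3.0, room temperature, 15 min equilibration per addition. CD read 225–400 nm in a 5 mm quartz cell at 100 nm/min, 5.0 nm bandwidth. Average of three parallel runs.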

[19] = tested on: A549; assay: Inhibition of cell migration in human A549 cells at 1.5 uM incubated for 48 hrs by inverted fluorescence microscope based scratch wound healing assay; type: functional
In short: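 20 × 10^4 cells per well grown to 80% confluence. Wound scratched with a pipette tip, washed twice with PBS and photographed under an inverted fluorescence microscope. Cells then held in serum-free medium with compound for 48 h. Migration measured as distance moved from the wound edge; mean ± SD, n = 3.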

[20] = tested on: dsDNA; assay: Binding affinity to 5'-AGGGGAGGCGAGGAGGGGCGTGGCCGG-3'/3'-TCCCCTCCGCTCCTCCCCGCACCGGCC-5' dsDNA (unknown origin) at 1:2 DNA:compound ratio by SYBR GOLD staining based EMSA; type: nucleic-acid assay; conditions: Homo sapiens
In short: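 Target 27-bp c-kit promoter duplex, annealed at 95 °C, then incubated overnight with or without compound in pH 7.4 buffer (10 mM Tris-HCl, 10 mM KCl, 0.1 mM EDTA). Mixtures run on 16% native polyacrylamide gel at 150 V for 3 h. Gels stained with SYBR Gold for 30 min and imaged on a gel documentation system.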

[21] = tested on: SGC-7901; assay: Induction of morphological changes in human SGC7901 cells assessed as appearance of round shaped cells at 7.5 uM incubated for 36 hrs by microscopic analysis; type: functional, cell-based; in short: as §1
[22] = tested on: A549; assay: Induction of apoptosis in human A549 cells assessed as viable cells at 15 uM incubated for 36 hrs by Annexin V-FITC/propidium iodide staining-based flow cytometric analysis (reference value: 97.9 %); type: functional; conditions: read-out: Activity
[23] = Drug localization in nucleus of human SGC-7901 cells incubated for 24 hrs by Hoechst-33342 staining based confocal laser scanning microscopic analysis; type: ADME, subcellular; conditions: sgc-7901, 24 h
In short: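 SGC-7901 cells cultured 24 h, then given fluorescein-labeled polyamide (1.0, unit unclear) for 4 h. Medium replaced and culture continued 20 h. Live cells viewed at ×300, then fixed in 4% paraformaldehyde for 10 min. Nuclei stained with Hoechst 33342 for 5 min, PBS-washed, imaged by confocal laser scanning microscopy.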

[24] = tested on: A549; assay: Down regulation of c-kit gene expression in human A549 cells incubated for 36 hrs by Western blot analysis; type: functional, cell-based; in short: as §2
[25] = tested on: A549; assay: Induction of apoptosis in human A549 cells assessed as necrotic cells at 15 uM incubated for 36 hrs by Annexin V-FITC/propidium iodide staining-based flow cytometric analysis (reference value: 0.31 %); type: functional
[26] = tested on: GISTT1; assay: Down regulation of c-kit gene expression at transcriptional level in human GIST-T1 cells; type: functional, cell-based

Which results are given for `CC(=O)Nc1cn(C)c(C(=O)Nc2cn(C)c(C(=O)Nc3cc(C(=O)Nc4cn(C)c(C(=O)NCCC(=O)Nc5cn(C)c(C(=O)Nc6cn(C)c(C(=O)NCC[C@@H](N)C(=O)Nc7cc(C(=O)Nc8cc(C(=O)NC[C@@H](O)CC(=O)Nc9cc(C(=O)Nc%10cn(C)c(C(=O)Nc%11cc(C(=O)Nc%12cc(C(=O)NCCC(=O)NCCCN(C)C)n(C)c%12)n(C)c%11)n%10)n(C)c9)n(C)c8)n(C)c7)n6)n5)n4)n(C)c3)n2)n1.Cl.Cl`?
Activity [1]: Active; Activity [2]: Active; Activity [3]: 14.1%; Activity [4]: Active; Activity [5]: Active; Activity [6]: 28.9%; IC50 [7]: 7.41 µM; viability at 15 µM [8]: 43.6%; Activity [9]: Dose-dependent effect; Activity [10]: 32.4%; Activity [11]: Active; IC50 [12]: 5.97 µM; Activity [13]: Active; Activity [14]: 1.83%; Activity [15]: 10.2%; Activity [16]: 19.6%; Activity [17]: Active; Activity [18]: Active; inhibition at 1.5 µM [19]: 83.8%; Activity [20]: Active; Activity [21]: Active; viability at 15 µM [22]: 51.4%; Drug uptake [23]: Active; Activity [24]: Dose-dependent effect; Activity [25]: 0.12%; Activity [26]: Active

— ChEMBL document CHEMBL4765441, “Design, synthesis and anti-cancer activity of pyrrole-imidazole polyamides through target-downregulation of c-kit gene expression” (Eur J Med Chem, 2020)
